From ChEMBL document CHEMBL4680079, “Discovery of a Quinoline-4-carboxamide Derivative with a Novel Mechanism of Action, Multistage Antimalarial Activity, and Potent in Vivo Efficacy” (J Med Chem, 2016) come the findings set out here.

The EC50 is the concentration that produces a half-maximal response. One may read the bioavailability as the share of a dose that reaches the circulation, judged against a reference dose that is usually intravenous. The AUC is the area under the concentration-time curve, a measure of exposure. The Tmax is the time at which the peak concentration occurs. As usually defined, the Cmax is the highest concentration seen after dosing.

Series [1] concerns Plasmodium falciparum. Description: Antiplasmodial activity against drug resistant Plasmodium falciparum W2 by [3H]hypoxanthine incorporation assay. The class given is functional, organism-based. An outline of the steps: (§1)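 Strains (K1, W2, 7G8, TM90C2A, D6, V1/S resistant; NF54 sensitive) cultured by the Trager and Jensen method; EC50 determined in vitro from [3H]hypoxanthine incorporation.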

Series [2] deals with Plasmodium falciparum. Kind of series: Antiplasmodial activity against drug resistant Plasmodium falciparum K1 by [3H]hypoxanthine incorporation assay. The class given is functional, organism-based. An outline of the steps: as §1
For a further series, the system named is Plasmodium yoelii. Kind of series: Antiplasmodial activity against Plasmodium yoelli liver stage forms. The class given is functional, organism-based.
For series [3], the system named is Plasmodium falciparum. Description: Antiplasmodial activity against late stage (IV/V) Plasmodium falciparum NF54 gametocytes transfected with GFP-LUC assessed as growth inhibition incubated for 72 hrs by mitotracker Red-CMXROS dye based fluorescence microscopic analysis. The class given is functional, organism-based. As to conditions: NF54, 72 h. An outline of the steps:
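NF54 pfs16-LUC-GFP stage IV–V gametocytes (10% parasitaemia, 0.1% haematocrit) exposed to compound in 0.4% DMSO, three concentrations per log, for 72 h at 37°C under 5% CO2/5% O2/90% N2. MitoTracker Red CM-H2Xros then added for 16 h and viable gametocytes counted by imaging.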

In series [4] the test system is Plasmodium falciparum. Kind of series: Antiplasmodial activity against chloroquine-sensitive Plasmodium falciparum 3D7 infected in human red blood cells assessed as growth inhibition by SYBR Green fluorescence assay. The class given is functional, organism-based, RBC. The conditions noted are these: 3D7, Erythrocyte. A digest of the protocol:
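P. falciparum 3D7 grown in 5% human red cells in RPMI 1640 (pH 7.3) with 0.5% Albumax II, hypoxanthine and gentamicin at 37°C under 1% O₂/3% CO₂. Growth measured by SYBR green fluorescence (ex 485/em 528 nm), with mefloquine as assay control. EC50 calculated.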

The test system of a further series is MRC5. Description: Antiproliferative activity against human MRC5 cells assessed as reduction in cell viability after 68 hrs by resazurin dye based fluorescence assay. As to conditions: MRC5, 68 h. An outline of the steps:
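MRC-5 fibroblasts plated overnight as monolayers, exposed to compound pre-diluted in MEM for 68 h. Resazurin then added (final 50 μM) for 3 h, fluorescence read at ex 528/em 590 nm. Signal converted to % inhibition against high- and no-inhibition controls. Plates accepted at Z' > 0.5.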
(In general: The colour change of resazurin is a common sign of viable cells or microbes.)

The nature of series [5]: Intrinsic clearance in CD1 mouse liver microsomes at 0.5 uM in presence of NADPH incubated upto 30 mins by UPLC-MS/MS analysis. The class given is ADME, Microsome. As to conditions: 0.5 h. An outline of the steps:
(§2)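 Compound at 0.5 μM incubated with female CD1 mouse, male Sprague-Dawley rat or pooled human liver microsomes (0.5 mg/mL, 50 mM potassium phosphate, pH 7.4). Reaction started with excess NADPH. Samples taken at 0-30 min, quenched in acetonitrile, analysed by UPLC-MS/MS. Verapamil used as control, single time course.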
(In general: Microsomes from liver hold many membrane-bound enzymes, among them those of drug oxidation.)

The nature of series [6]: Kinetic aqueous solubility of the compound by laser nephelometry. As to conditions: read-out: Kinetic_solubility. The class given is physicochemical. A digest of the protocol: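 Kinetic solubility measured by laser nephelometry. DMSO serial dilutions diluted into water to give final 100–5 μg/mL at 1.0% DMSO. Read immediately, in triplicate aliquots.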
Series [7] in a line: Intrinsic clearance in Sprague-Dawley rat liver microsomes at 0.5 uM in presence of NADPH incubated upto 30 mins by UPLC-MS/MS analysis. The class given is ADME, Microsome. As to conditions: 0.5 h. An outline of the steps:
as §2

Series [8] is described as follows: Intrinsic clearance in human liver microsomes at 0.5 uM in presence of NADPH incubated upto 30 mins by UPLC-MS/MS analysis. The class given is ADME, Microsome. As to conditions: 0.5 h. A digest of the protocol:
as §2

A short description of series [9]: Protein binding in CD1 mouse plasma measured after 5 hr by UPLC-MS/MS analysis based equilibrium dialysis method. The class given is ADME, cell-free. As to conditions: CD1, mouse, read-out: PPB (converted). An outline of the steps: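 Equilibrium dialysis of female CD1 mouse plasma spiked at 10 μg/mL (12-14 kDa membrane) against isotonic buffer for 5 h at ~37°C with shaking. Unbound fraction taken as the buffer/plasma peak-area ratio by UPLC-MS/MS. n=6 replicates, run in triplicate.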

The nature of series [10]: Oral bioavailability in NMRI mouse at 10 mg/kg administered via gavage by UPLC-MS/MS analysis. As to conditions: in vivo. The class given is ADME, organism-based. An outline of the steps:
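Female NMRI mice (n=3) dosed by oral gavage as a solution at 10 mg free base/kg (10 mL/kg; vehicle 5 or 10% DMSO, 40% PEG400). Blood levels measured by UPLC-MS/MS. Parameters derived from the blood concentration-time curve.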

Series [11] deals with Plasmodium berghei. Kind of series: Antiplasmodial activity against Plasmodium berghei ANKA infected in NMRI mouse assessed as cure rate at 10 mg/kg, po QD for 4 days. The class given is functional, organism-based. The conditions noted are these: time 4.0 day. A digest of the protocol: (§3)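 Female NMRI mice (n=3 per group, randomized, not blinded) infected with GFP-transfected P. berghei ANKA. Oral dosing once daily for 4 days in 10% DMSO/40% PEG400/50% water or HPMC suspension vehicle. Parasitaemia measured by flow cytometry on blood collected 96 h after infection. Mice watched for toxicity over 4 h post-dose each day.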

For series [12], the system named is Plasmodium berghei. Description: Antiplasmodial activity against Plasmodium berghei infected in NMRI mouse assessed as reduction in parasitemia at 3 mg/kg, po QD for 4 days. Further details: scale not given: the % may be the effect or the level left. The class given is functional. The conditions noted are these: time 4 day. An outline of the steps:
as §3

Series [13] has as its system Plasmodium berghei. Description: Antiplasmodial activity against Plasmodium berghei ANKA infected in NMRI mouse assessed as reduction in parasitemia at 1 mg/kg, po QD for 4 days. The arrangement: scale not given: the % may be the effect or the level left. The conditions noted are these: time 4 day. The class given is functional. A digest of the protocol: as §3
Series [14] can be described thus: Half-life in Sprague-Dawley rat at 1 mg/kg, iv administered as bolus dose by UPLC-MS/MS analysis. The class given is ADME, organism-based. The conditions noted are these: in vivo, 1 mg/kg. A digest of the protocol:
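Male Sprague Dawley rats (n=3/route) received an iv bolus solution at 1 mg free base/kg (5 mL/kg; 5% DMSO in saline). Blood sampled from 5 min to 30 or 48 h post-dose, mixed with two volumes water, frozen, then analysed by UPLC-MS/MS. Parameters derived from the blood concentration-time curve.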

A short description of series [15]: Oral bioavailability in Sprague-Dawley rat at 3 mg/kg administered via gavage by UPLC-MS/MS analysis. The class given is ADME, organism-based. As to conditions: in vivo. A digest of the protocol: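 Oral gavage solution, 3 mg free base/kg (10 mL/kg; 0.5% w/v HPMC, 0.4% v/v Tween 80, 0.5% v/v benzyl alcohol), given to male Sprague Dawley rats (n=3). Blood taken at 5, 15, 30 min and 1, 2, 4, 6, 8, 24, 30 h, mixed with two volumes water, analysed by UPLC-MS/MS.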

In series [16] the test system is Plasmodium berghei. Kind of series: Antiplasmodial activity against GFP-transfected Plasmodium berghei ANKA infected in NMRI mouse assessed as reduction in parasitemia by measuring effective dose administered once daily oral dose for 4 days. The class given is functional. The conditions noted are these: 96 h, time 4 day. An outline of the steps: as §3
Series [17] concerns Plasmodium falciparum. Description: Antiplasmodial activity against drug resistant Plasmodium falciparum TM90C2A by [3H]hypoxanthine incorporation assay. The class given is functional, organism-based. An outline of the steps: as §1
Series [18] deals with Plasmodium falciparum. Kind of series: Antiplasmodial activity against drug resistant Plasmodium falciparum D6 by [3H]hypoxanthine incorporation assay. The class given is functional, organism-based. An outline of the steps: as §1
Series [19] relates to Plasmodium falciparum. Kind of series: Antiplasmodial activity against drug resistant Plasmodium falciparum V1/S by [3H]hypoxanthine incorporation assay. The class given is functional, organism-based. An outline of the steps:
as §1

Series [20] can be described thus: AUC in NMRI mouse at 3 mg/kg, po administered as gavage by UPLC-MS/MS analysis. The class given is ADME, organism-based. The arrangement: dose 3 mg/kg. The conditions noted are these: in vivo.
A short description of series [21]: Tmax in NMRI mouse at 3 mg/kg, po administered as gavage by UPLC-MS/MS analysis. The class given is ADME, organism-based. As to conditions: in vivo.
The nature of series [22]: Cmax in Sprague-Dawley rat at 5 mg/kg, po administered via gavage by UPLC-MS/MS analysis. The arrangement: route oral, dose 5 mg/kg. The class given is ADME, organism-based. The conditions noted are these: in vivo. An outline of the steps:
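Male Sprague Dawley rats (n=3) gavaged with a solution at 5 mg free base/kg (10 mL/kg; 0.5% w/v HPMC, 0.4% v/v Tween 80, 0.5% v/v benzyl alcohol). Blood sampled at 5, 15, 30 min and 1, 2, 4, 6, 8, 24, 30, 48 h, diluted with two volumes water, analysed by UPLC-MS/MS.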

Each structure is given as a SMILES string. Converted amounts (≈) assume the structure as drawn. The source made the active and inactive calls. The rule behind the calls is not given here.

With `O=C(NCCN1CCCC1)c1cc(-c2ccc(CN3CCOCC3)cc2)nc2ccc(F)cc12` [CABAMIQUINE], the EC50 with Plasmodium falciparum [1] was 0.4 nM; in the series with Plasmodium falciparum [2] it was 0.4 nM; in the series on Plasmodium yoelii it was 1 nM; in the series with Plasmodium falciparum [3], 24 nM; with Plasmodium falciparum [4] it was 1 nM; with MRC5 it was 24000 nM. Further, the concentration giving a half-maximal response (EC50) in the series with Plasmodium falciparum [17] stood at 0.4 nM; in the series on Plasmodium falciparum [18], 0.4 nM; in the series on Plasmodium falciparum [19], 0.7 nM. Moreover, the CLH is below 0.5 mL/min/g in series [5], “<= 0.8 ml/min/g” in series [7] and “<= 1.1 ml/min/g” in series [8]. The solubility kinetic in series [6] was found to be 216 µM (≈ 99.9 µg/mL). For the same molecule, the fraction unbound at 5 h in series [9] was 0.37. Also, the bioavailability in series [10] worked out at 74%; in series [15] it was 84%. Besides, the result with Plasmodium berghei [11] was Active. The Activity with Plasmodium berghei [12] and with Plasmodium berghei [13] was 99.9% throughout. The same molecule gave a t1/2 in series [14] of 10 h. For the same molecule, the ED90 in the series on Plasmodium berghei [16] came out at 0.1 mg/kg. This molecule gave an exposure (AUC) in series [20] of 2.99 µg·h/mL. Also, in series [21], the Tmax was found to be 1 h. This molecule also yielded a Cmax in series [22] of 0.18 µg/mL.
